The data set can be described thus: Toxicity liver stage against HepG2, at 10uM. In kind it is cell-based. The conditions noted are these: human, HepG2-A16-CD81EGFP cells; read-out: INHIBITION
Also noted: test concentration 10 uM, cell line HepG2-A16-CD81EGFP. Put shortly:
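Uninfected HepG2-A16-CD81EGFP cells, 3 × 10^3 per well, 1536-well, plated on prespotted compound at 10 μM final, parasite-free screening media added to match infected plates; puromycin 10 μM positive, DMSO 0.5% negative; run in parallel with 48 h PbLuc assay at 37 °C, 5% CO2; viability by CellTiter-Glo luminescence, normalized to controls.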
Turning to `Cc1nn(CCC#N)c(C)c1[C@@H]1C=C[C@@H](NCc2ccc(F)cc2)C1`, the cytotoxicity at 10 µM was 2%.
`CCc1nc(-c2ccc(NC(=O)N3CCOCC3)cc2)no1`: the cytotoxicity at 10 µM was found to be 5.48%.
The value for `O=C(Nc1ccc(Br)cc1F)c1cc(CN2CCOCC2)on1` was 6.39%.
The value for `CCOC(=O)[C@@H]1[C@H]2CN(C(=O)OC)CCN2C[C@H]1c1ccccc1` was 6.72%; that for `COc1cccc(-c2cc(C(=O)Nc3nc[nH]n3)[nH]n2)c1` was -5.51%.
For `COc1ccc(-c2cc(C(=O)Nc3nc[nH]n3)[nH]n2)cc1` the value was -12.1%; for `O=C(Nc1ncnc2c1CCC2)c1cccc(F)c1`, -172%.
For `COCC(C)(O)CNC(=O)c1cc(-c2cc(OC)ccc2OC)nn1C` (stereo not drawn), the cytotoxicity at 10 µM is -6.42%.
`Cn1cccc1C(=O)N1CCC2(CC1)CN(S(C)(=O)=O)c1ccccc12`: the cytotoxicity at 10 µM was 4.73%.
The value for `O=C(c1ccnnc1)N1CC2(CCN(c3ncccn3)C2)C1` was 5.62%; that for `O=S(=O)(NC1=NCN(CCc2cccs2)CN1)c1ccc(Br)cc1` was -2.35%; that for `CCOc1ccc(Cl)cc1CNCCCn1ccnc1` was 1.36%.
Take `Cn1cc(CN2C[C@@H]3COC[C@]3(COc3ccc(C#N)cn3)C2)cn1`: the cytotoxicity at 10 µM was -11.3%.
The value for `CC(C)c1noc(C2CCN(C(=O)c3cccs3)CC2)n1` was 1.51%; that for `Cc1ccnn1CCNC(=O)c1cnc(N(C)C)nc1` was 2.24%; that for `c1cncc(CC2CN(c3cccnc3)CCO2)c1` (stereo not drawn) was -0.41%.
For `NC(=O)CN1CCOCC(Cc2cccc(F)c2)C1` (stereo not drawn) the value was -12.2%.
For `CC(C)(C)C(=O)Nc1ccc(Oc2ccsc2C(=O)O)cc1` the value was 7.26%.
`COc1ccccc1[S+]([O-])CC(=O)NCc1cc(F)cc(F)c1` (stereo not drawn): the cytotoxicity at 10 µM stood at 24.3%.
As for `CC(NS(C)(=O)=O)C(=O)Nc1ccc2oc(C3CC3)nc2c1` (stereo not drawn), the cytotoxicity at 10 µM came out at 2.78%.
The value for `CC1CCC(O)(CSc2nnnn2C2CC2)CC1` (stereo not drawn) was -1.97%; that for `OC1(CNc2ccc(Br)cn2)CCSCC1` was 5.63%.
Regarding `OCCN1CCC(CNCc2cn(-c3ccccc3)nn2)CC1`, the cytotoxicity at 10 µM worked out at 0.03%.
With `CN(CC(N)=O)Cc1cc(Cl)cc2cccnc12`, the cytotoxicity at 10 µM was determined as 6.37%.
As for `O=C(NS(=O)(=O)c1cccc(C(F)(F)F)c1)c1cscn1`, the cytotoxicity at 10 µM came out at 1.67%.
The value for `Cc1noc(C)c1CS(=O)(=O)CC(=O)NCCc1cccs1` was -1.6%; that for `Cc1cc(N(C)C)nc(N2CC(n3cccn3)C2)n1` was -3.24%.
With `c1cc(-c2noc(C3CCC3)n2)cc(N2CCCCC2)n1`, the cytotoxicity at 10 µM is -1.39%.
The value for `CSCC(C)(O)CNC(=O)c1cc(F)ccc1Br` (stereo not drawn) was -5.41%; that for `COC(=O)N1CCN(Cc2csc(-c3ncccn3)n2)CC1` was -7.53%.
For `CCC(CC)NC(=O)NCc1ccnc(-n2ccnc2C)c1` the value was -1.21%; for `c1coc(CNc2nnc(Cc3ccsc3)o2)c1`, -2.28%; for `CC1(C)CCC(CC(=O)O)c2ccccc21` (stereo not drawn), 2.93%.
The value for `CC(NC(=O)COC1CCCC1)c1nc(-c2ccccc2)c[nH]1` (stereo not drawn) was 4.24%; that for `CCNC(=O)N1CCC(NC(=O)NCCc2cc3ccccc3o2)C1` (stereo not drawn) was -51.8%; that for `Cc1cccc(OCCNC(=O)C(C)S(=O)(=O)c2ccccn2)c1` (stereo not drawn) was 5.76%.
Regarding `COC(=O)NCCC(=O)NC(c1ccc(Cl)cc1)C(F)(F)F` (stereo not drawn), the cytotoxicity at 10 µM turned out to be 7.51%.
The value for `CC(c1ccccn1)N(C)C(=O)NCCn1c(=O)oc2ccccc21` (stereo not drawn) was -6.37%; that for `Cc1cnn(CCCOc2ccc3c(c2)OCO3)c1` was 8.4%.
The value for `O=C(Cc1ccccc1O)Nc1ccc(N2CCCC2)nc1` was 9.31%.
For `CC(=O)N(C)Cc1ccc(OCc2cccs2)cc1` the value was 12.4%.
As to `Cn1ncnc1NCc1ccc(F)cc1`, the cytotoxicity at 10 µM was determined as 0.361%.
Consider `CC(C)n1cc(CN2CCCN(C(=O)c3nccnc3N)CC2)cn1`, for which the cytotoxicity at 10 µM is 7.13%.
For `CC(Oc1ccccc1C(F)(F)F)C(=O)NCCC(=O)N(C)C` (stereo not drawn) the value was -4.25%; for `O=C1O[C@@H]2CN(Cc3ccncc3)C[C@@H]2N1CCCN1CCOCC1`, -6.13%.
For `O=C(Cn1ccc(=O)cc1)NCc1ccc2sccc2c1`, the cytotoxicity at 10 µM turned out to be 0.592%.
As for `Cc1nc(CCN)cc(N2CCOc3ccc(Cl)cc3C2)n1`, the cytotoxicity at 10 µM is -0.29%.
For `CSCc1ccc(N(C)CC2CCCN(C(C)C)C2)nc1` (stereo not drawn) the value was -128%; for `CCCn1ncnc1C(C)NC(=O)C1CCN(CC(N)=O)CC1` (stereo not drawn), -140%; for `O=C(c1scc2c1OCCO2)N1CCN(Cc2cccc(F)c2)CC1`, 0.993%.
Regarding `CN(CCc1ccccc1)c1cnn(CC2COCCO2)c(=O)c1` (stereo not drawn), the cytotoxicity at 10 µM was -10.3%.
As for `O=C(O)[C@@H]1CN(C(=O)NCC2CCCCC2)C[C@H]1c1ccccn1`, the cytotoxicity at 10 µM came out at 7.15%.
For the compound `CCCn1ncc(-c2nc3c(cnn3CC)[nH]2)c1C`, the cytotoxicity at 10 µM was determined as 4.05%.
For `CN(C)c1ccc(CN2CCC(C(O)Cc3ccccc3)CC2)cn1` (stereo not drawn) the value was -1.29%; for `CCSCC(C)NCc1nc(-c2cccnc2)no1` (stereo not drawn), -7.66%; for `N#Cc1c(C2CC2)cc(-c2ccc(F)c(F)c2)nc1N`, -5.73%.
The value for `CCc1c(C)nn(CCNC(=O)C2CCCN(C(=O)N(C)C)C2)c1C` (stereo not drawn) was -4.42%; that for `O=C(Nc1cc(C(F)(F)F)c[nH]c1=O)N1CCSCC1` was -5.1%; that for `Cc1cccc(OCCNC(=O)CN2CCN(C)CC2C)c1` (stereo not drawn) was -2.66%.
The value for `CN(Cc1ccc(N(C)C)cc1)C(=O)c1cc2c([nH]c1=O)CCCC2=O` was -3.34%.
Consider `CN(C)c1cc(C(=O)N2CCN(c3nccs3)CC2)ccn1`, for which the cytotoxicity at 10 µM is -10.8%.
For `Cc1cc(C)n(CC2CCCN2C(=O)Cc2c(C)nn(C)c2C)n1` (stereo not drawn) the value was -13.8%; for `CC(C)c1nc(C2CCCN(C(=O)c3ccc4nncn4c3)C2)no1` (stereo not drawn), -4.38%; for `COCc1nc(C(=O)N2CCCC2Cn2cc(C)cn2)cs1` (stereo not drawn), -1.36%.
Turning to `CCc1noc(C)c1C(=O)N1CCCN(Cc2cscn2)CC1`, the cytotoxicity at 10 µM is -0.448%.
In the case of `Cc1cccc(CO[C@@H]2CC[C@H]3[C@H]2OCCN3Cc2nccs2)n1`, the cytotoxicity at 10 µM came to 5.2%.
The value for `CN(C)CCN1CCCC12CCN(C(=O)c1ccoc1)CC2` was -1.83%.
The value for `CCN(CC)CC1CN(Cc2nccs2)Cc2nccn2C1` (stereo not drawn) was 1.13%.
With `O=C(CC1CCCC1)N1CCC2(CCN2Cc2ccc(F)cc2)C1` (stereo not drawn), the cytotoxicity at 10 µM was -5.66%.
The value for `Cc1nnsc1CN1C[C@H]2CC[C@@H](C1)N(Cc1c(C)noc1C)C2=O` was -4.56%.
For `Cc1ccc(NC(=O)Nc2c(O)c3ccccc3oc2=O)cc1C`, the cytotoxicity at 10 µM was 5.89%.
As for `CCN1C(=O)CCC12CCC(NC(=O)c1cnccn1)CC2` (stereo not drawn), the cytotoxicity at 10 µM was -2.42%.
On to `CC(C)NC(=O)[C@H]1C[C@H]2CN(C(=O)NCc3ccccc3)C[C@@H]1O2`, for which the cytotoxicity at 10 µM stood at 5.5%.

(Values after ChEMBL document CHEMBL4513216, “Probing the Open Global Health Chemical Diversity Library for Multistage-Active Starting Points for Next-Generation Antimalarials” (ACS Infect Dis, 2020).)
